# Sampled rows, rich in hits. Any-hit rate of the full collection: about 1.8%.
# PERK inhibitor – human PERK inhibition, primary cell-based screen; Q9NZJ5; CHO PERK-DD fusion, SEAP luminescence translation reporter; inhibition, % at 5.6 µM; 0.17% of 220,000 active; AID 1416;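 active = inhibition above the mean inhibition of all tested compounds plus 3 SD, set separately per screening campaign, cut at about 2.9% in these data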;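 also: PERK kinase domain activated by AP20187 dimerizer at 100 nM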
# Target sequence (Q9NZJ5 whole entry, looked up, the tested form may be a part): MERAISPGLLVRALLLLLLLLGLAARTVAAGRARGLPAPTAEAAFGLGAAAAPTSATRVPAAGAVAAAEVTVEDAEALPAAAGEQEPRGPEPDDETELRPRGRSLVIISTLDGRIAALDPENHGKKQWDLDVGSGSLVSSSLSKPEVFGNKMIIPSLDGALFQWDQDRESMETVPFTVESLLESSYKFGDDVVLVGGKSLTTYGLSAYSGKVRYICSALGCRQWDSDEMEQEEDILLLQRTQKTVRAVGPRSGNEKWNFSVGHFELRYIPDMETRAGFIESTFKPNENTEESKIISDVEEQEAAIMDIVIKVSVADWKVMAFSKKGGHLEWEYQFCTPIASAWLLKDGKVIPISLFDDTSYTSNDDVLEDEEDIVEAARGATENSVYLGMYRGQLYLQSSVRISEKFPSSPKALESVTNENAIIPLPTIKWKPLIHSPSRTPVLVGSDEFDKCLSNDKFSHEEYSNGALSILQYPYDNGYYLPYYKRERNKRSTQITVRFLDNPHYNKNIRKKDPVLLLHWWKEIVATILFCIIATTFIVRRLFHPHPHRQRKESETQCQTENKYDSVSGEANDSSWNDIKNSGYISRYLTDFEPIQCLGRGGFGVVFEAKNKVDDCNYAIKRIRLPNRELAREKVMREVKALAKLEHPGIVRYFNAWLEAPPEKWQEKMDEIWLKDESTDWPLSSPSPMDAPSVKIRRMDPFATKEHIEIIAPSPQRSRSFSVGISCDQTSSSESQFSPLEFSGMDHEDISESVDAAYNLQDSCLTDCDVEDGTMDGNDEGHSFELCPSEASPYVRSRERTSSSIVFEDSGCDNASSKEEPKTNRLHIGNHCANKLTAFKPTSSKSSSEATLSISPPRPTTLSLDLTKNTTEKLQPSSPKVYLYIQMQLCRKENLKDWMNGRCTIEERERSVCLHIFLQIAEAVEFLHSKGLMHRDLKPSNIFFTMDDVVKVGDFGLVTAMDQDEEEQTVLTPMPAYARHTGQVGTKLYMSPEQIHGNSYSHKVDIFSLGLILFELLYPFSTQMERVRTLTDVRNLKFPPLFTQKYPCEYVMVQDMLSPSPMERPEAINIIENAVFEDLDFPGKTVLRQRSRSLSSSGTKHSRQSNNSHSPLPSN
# STAT3 act – increases IL-6 driven STAT3 reporter signal | U3A cells, IL-6 STAT3-luciferase reporter, luminescence; 100% = signal with IL-6 EC80 alone | activation (% of control), % at 5.6 µM | 0.91% of 190,000 active | AID 871;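 active = activation above the screen-wide mean of compound activation plus 3 SD, cut at about 130% in these data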
#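 Material: STAT3-luciferase reporter U3A cells. Controls: IL-6-treated wells, 100% activation. Read-out: % activation versus median of IL-6-stimulated wells. Probe or stimulus: IL-6 stimulus at 33 ng/mL final. Timing: compound 1 h, then IL-6 6 h at 37 °C. Signal: reporter luminescence signal.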
# STAT3 inh-1 – reduces IL-6 driven STAT3 reporter signal; U3A cells, IL-6 STAT3-luciferase reporter, luminescence; host cell line lacks STAT1; AID 862; inhibition, % at 5.5 µM; 0.89% of 190,000 active;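 active = inhibition above the mean inhibition across all screened compounds plus 3 SD, cut at about 44% in these data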
# STAT1 inh – STAT1 signaling inhibition | NIH 3T3 STAT1-luciferase reporter, IFN-gamma, luminescence | inhibition, % at 5.5 µM | 0.35% of 200,000 active | AID 920;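 active = inhibition above a set limit, the mean inhibition across all tested compounds plus 3 SD, cut at about 34% in these data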
# STAT3 inh-2 – STAT3 inhibition, confirmation assay; shares compounds with STAT3 inh-1; 45% of 1,200 active; AID 1265; U3A cells, IL-6 STAT3 luciferase reporter, luminescence; cell line lacks STAT1; inhibition, % at 5.7 µM;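 active = inhibition above the hit cutoff computed for the primary STAT3 screen, cut at about 44% in these data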
# NFkB inh 2 – counter-screen for STAT3 inhibitors: NF-kappaB inhibition | inhibition, % at 5.7 µM | HEK293T NF-kB luciferase reporter, TNF-alpha induced | shares compounds with STAT3 inh-1 | 36% of 1,200 active | AID 1308;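 active = inhibition above the mean of solvent-only control wells plus 3 SD, cutoff set per campaign, cut at about 13% in these data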
# STAT1 inh 2 – inhibits STAT1, counter-screen to STAT3 inhibitors; 27% of 1,200 active; NIH 3T3 STAT1-luciferase reporter, IFN-gamma induced, luminescence; AID 1317; shares compounds with STAT3 inh-1; inhibition, % at 5.7 µM;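 active = inhibition above the mean plus 3 SD of solvent-only control wells, limit set per screening run, cut at about 16% in these data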
# Numbers stand for hits; n = inactive; x = no result shown.
SMILES,PERK inhibitor,STAT3 act,STAT3 inh-1,STAT1 inh,STAT3 inh-2,NFkB inh 2,STAT1 inh 2
O=C(Nc1cccc(O)c1)C(=O)Nc1ccccn1,n,n,71,n,51,n,n
Cn1c(N=NC(=O)c2ccccc2)c(O)c2ccccc21,n,n,46,n,n,n,n
COc1ccc(CNC(=O)c2cc3c(C)nc4ccccc4c3o2)c(OC)c1,n,n,79,n,60,15,20
COc1cc(/C=N\Nc2nc3ccccc3[nH]2)cc(OC)c1OC,n,n,74,n,n,19,n
Cc1[nH]c2ccccc2c1CCC(N)=O,n,n,n,n,x,x,x
O=C(Nc1ccc(Cl)c(Cl)c1)Nc1ccccc1C(=O)O,n,n,53,n,n,n,n
COCCNC(=O)c1ccccc1NC(=O)C1COc2ccccc2O1 (stereo not given),n,n,n,n,x,x,x
CCC(=O)Nc1ccc(C(=O)CSc2nc(N)cc(N)n2)cc1,n,x,x,x,x,x,x
O=C1Nc2ccc(Br)cc2C1(O)Cc1ccccn1 (stereo not given),n,n,n,n,x,x,x
CCCN(CCC)CCCNC(=S)Nc1ccc2nc3n(c(=O)c2c1)CCCCC3,n,n,n,n,x,x,x
CCOc1ccc(C(=O)NCCc2ccccc2)cc1,n,n,55,n,n,n,n
Cc1cc(/C=C2/SC(=S)N(c3cccc(C(F)(F)F)c3)C2=O)c(C)n1-c1cccnc1,n,n,78,n,84,33,31
CC1=Nc2ccccc2N=C(NC(=O)CN2CCN(c3ccc(F)cc3)CC2)C1c1ccccc1 (stereo not given),n,x,x,x,x,x,x
CC1CCN(c2ncnc3ccccc23)CC1,n,n,n,n,x,x,x
c1csc(-c2nc(CN3CCSCC3)cs2)c1,n,x,x,x,x,x,x
O=C1c2ccccc2NC2(CCCC2)N1O,n,n,n,n,x,x,x
CCc1ccc(CNC(=O)c2cc3c(C)nc4ccccc4c3o2)cc1,n,n,52,n,n,n,n
O=C(Nc1ccc(-c2nc3ccccc3s2)cc1)c1cc(-n2cnnc2)ccc1Cl,n,n,62,n,n,n,n
COc1ccc(/C(N)=N/OC(=O)c2cccc([N+](=O)[O-])c2)cc1,n,n,n,n,x,x,x
COC(=O)c1nn(-c2ccc3c(c2)CCN3C(C)=O)cc1O,n,n,100,n,84,n,n
CCN1CCN(/C=N/c2nc3c(s2)CCCC3)CC1,n,n,52,n,n,n,n
CC(C)(C)NC(=O)COC(=O)c1snc(C(=O)NC2CCCCC2)c1N,n,n,76,n,72,22,n
CCCCNS(=O)(=O)c1ccc(S(=O)(=O)NCc2ccncc2)cc1,n,n,54,n,n,n,19
CCCCCCn1ccc(=N)cc1,n,n,70,n,56,18,n
Cc1cc(C)c(C)c(S(=O)(=O)NC(C(=O)O)C(C)C)c1C (stereo not given),n,n,n,n,x,x,x
SMILES,PERK inhibitor,STAT3 act,STAT3 inh-1,STAT1 inh,STAT3 inh-2,NFkB inh 2,STAT1 inh 2
C/C(=N\Nc1cccc([N+](=O)[O-])c1)c1cc(F)ccc1O,n,x,x,x,x,x,x
Cc1ccc(OC(=O)c2ccc3nc(C)sc3c2)cc1,n,n,57,n,n,n,n
CCc1c(C)nc2ncnn2c1NCCc1ccc(OC)cc1,n,n,66,n,65,28,26
COc1cc(C2NC(=S)NC(C)=C2C(=O)Nc2ccc(C)cc2)ccc1O (stereo not given),n,n,n,n,x,x,x
Cc1cccc(C2c3[nH]c4ccccc4c3CCN2C(=O)c2ocnc2C)n1 (stereo not given),n,n,n,n,x,x,x
CCC(C)NS(=O)(=O)c1ccc(S(=O)(=O)N(CCc2ccc(OC)c(OC)c2)Cc2cccs2)cc1 (stereo not given),n,n,n,n,x,x,x
Cc1cc(C)c(S(=O)(=O)NCc2ccncc2)c(C)c1,n,n,75,n,74,27,23
CNc1nc(-c2ccccc2)cc(C)c1S(C)(=O)=O,n,n,n,n,x,x,x
O=C(NCCc1ccccc1)c1ccc2nccnc2c1,n,n,54,n,n,n,n
O=C1c2cccnc2C(=O)N1C1CCCCC1,n,n,n,n,x,x,x
CC(=O)c1cn(CC(=O)Nc2ccccc2C)c2ccccc12,n,n,44,n,44,n,n
COCCn1c(SCCCC(=O)c2ccc(Br)cc2)nnc1-c1ccncc1,n,n,53,n,45,13,n
O=C(/C=C\Nc1cccc(F)c1)c1cccs1,n,n,n,n,x,x,x
O=C(COc1ccc(Cl)cc1Cl)Nc1ccc(Cl)cn1,n,n,66,n,n,n,n
COc1cc(SC)ccc1C(=O)Nc1ccc2c(c1)OCCO2,n,n,54,n,n,n,n
COc1cc2c(cc1OC)C1=NC(=O)CN1C(SCc1ccccc1C)=N2,n,n,47,n,n,20,n
Cc1nc2ccc(-c3nc4ccccc4[nH]3)cc2[nH]1,n,n,46,n,n,n,n
Cc1nc(N)ncc1Sc1ccccc1,n,x,x,x,x,x,x
Cc1ccc(N(CC(=O)NCCc2ccc(F)cc2)S(=O)(=O)c2ccc(Cl)c([N+](=O)[O-])c2)c(C)c1,n,n,n,n,x,x,x
Cc1cc2nc(N3C(=O)CNC3=S)sc2cc1C,n,n,48,n,n,n,n
O=C(CCc1ccc(S(=O)(=O)N2CCOCC2)cc1)Nc1nc(COc2ccccc2)cs1,n,n,46,n,n,n,n
O=C(NN1C(=O)c2ccccc2NC1c1ccccn1)c1ccc([N+](=O)[O-])cc1 (stereo not given),n,n,n,n,x,x,x
O=C(Nc1ccc2c(c1)OCO2)c1cccs1,n,n,n,n,x,x,x
c1ccc(CN2CCOCCOCCOCCOCC2)cc1,n,x,x,x,x,x,x
CC(=O)c1cn(CC(=O)Nc2ccc(C)c(C)c2)c2ccccc12,n,n,67,n,53,19,18
SMILES,PERK inhibitor,STAT3 act,STAT3 inh-1,STAT1 inh,STAT3 inh-2,NFkB inh 2,STAT1 inh 2
Cc1csc(NC(=O)C2COc3ccccc3O2)n1 (stereo not given),n,n,57,n,n,n,n
Cc1cccc(-c2nc(=S)c3c(n2Cc2ccco2)CCCC3)c1,n,n,n,n,x,x,x
Clc1nc2c(-c3ccccc3)nnn2c2ccccc12,n,x,x,x,x,x,x
CC1CCN(S(=O)(=O)c2ccc3c(c2)oc(=O)n3CC(=O)NCc2ccc3c(c2)OCO3)CC1,n,n,44,n,n,n,17
O=C(NCc1ccco1)/C(=C\c1cccnc1)NC(=O)c1ccccc1F,n,n,n,n,x,x,x
O=[N+]([O-])c1cccc(C(=Nc2ccccc2)NO)c1,n,n,n,n,x,x,x
O=C(C1=C[C@@H](c2ccc(C(F)(F)F)cc2)C[C@@H](OCCCCO)O1)N1CCN(Cc2ccc3c(c2)OCO3)CC1,n,x,x,n,x,x,x
Cc1ccc(NC(=O)Cn2nc(C)c(S(=O)(=O)N(C)C)c2C)cc1,n,n,n,n,x,x,x
